Assay results from ChEMBL document CHEMBL1153955, “Indolylarylsulfones bearing natural and unnatural amino acids. Discovery of potent inhibitors of HIV-1 non-nucleoside wild type and resistant mutant strains reverse transcriptase and coxsackie B4 virus” (J Med Chem, 2009).

How the values were obtained:
[1] = test system: Mammalian orthoreovirus 1; experiment: Antiviral activity against Reovirus 1 in african green monkey Vero cells assessed as protection against virus-induced cytopathicity; type: functional, organism-based; settings: Mammalian orthoreovirus 1, Vero
How it was run: (§1)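 Confluent cell monolayers inoculated with 100 CCID₅₀ virus. After 1-2 h adsorption, residual virus removed and cultures incubated with varying compound concentrations. Cytopathicity scored once it reached completion in untreated infected controls. EC₅₀ = dose reducing virus-induced cytopathogenicity by 50%.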

Influenza B virus [2] = experiment: Antiviral activity against influenza B virus in MDCK cells assessed as reduction of virus-induced cytopathicity by MTS method; type: functional, organism-based
[3] = biological target: Human immunodeficiency virus type 1 reverse transcriptase (Human immunodeficiency virus 1, UniProt Q72547, L100I); experiment: Inhibition of HIV1 reverse transcriptase p66/p51 L100I mutant; settings: read-out: IC50
How it was run: (§2)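 Substrate was 0.5 µg poly(rA)/oligo(dT) 10:1 (0.3 µM 3′-OH ends) with 10 µM [³H]dTTP, at 37 °C. Acid-precipitable radioactivity was counted on GF/C filters after TCA washes.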

Influenza B virus [4] = experiment: Antiviral activity against influenza B virus in MDCK cells assessed as reduction of virus-induced cytopathicity by visual cytopathic effect scoring method; type: functional, organism-based
Influenza A virus [5] = experiment: Antiviral activity against influenza H1N1 virus in MDCK cells assessed as reduction of virus-induced cytopathicity by MTS method; type: functional, organism-based; settings: Influenza A virus, H1N1, MDCK
[6] = test system: Human immunodeficiency virus 1; experiment: Antiviral activity against HIV1 with reverse transcriptase L100I mutation in human CEM cells assessed as protection against virus-induced cytopathicity; type: functional, organism-based; settings: Human immunodeficiency virus 1, CCRF-CEM
How it was run: (§3)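 CEM cells (~3 × 10⁵ cells/mL) were infected with ~100 CCID₅₀ virus per mL and seeded with serial compound dilutions. After 4 days at 37 °C, syncytium (giant cell) formation was scored microscopically. EC₅₀ is the concentration giving 50% protection against virus cytopathicity.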

[7] = test system: Human immunodeficiency virus 1; experiment: Antiviral activity against HIV1 with reverse transcriptase Y181C mutation in human CEM cells assessed as protection against virus-induced cytopathicity; type: functional, organism-based; settings: Human immunodeficiency virus 1, CCRF-CEM; how it was run: as §3
Influenza A virus H3N2 [8] = experiment: Antiviral activity against influenza H3N2 virus in MDCK cells assessed as reduction of virus-induced cytopathicity by MTS method; type: functional, organism-based
[9] = test system: Human immunodeficiency virus 1; experiment: Antiviral activity against HIV1 with reverse transcriptase K103N mutation in human CEM cells assessed as protection against virus-induced cytopathicity; type: functional, organism-based; settings: Human immunodeficiency virus 1, CCRF-CEM; how it was run: as §3
[10] = biological target: Human immunodeficiency virus type 1 reverse transcriptase (Human immunodeficiency virus 1, UniProt Q72547, Y181I); experiment: Inhibition of HIV1 reverse transcriptase p66/p51 Y181I mutant; settings: read-out: IC50; how it was run: as §2
Sindbis virus = experiment: Antiviral activity against Sindbis virus in african green monkey Vero cells assessed as protection against virus-induced cytopathicity; type: functional, organism-based; how it was run: as §1
Coxsackievirus B4 [11] = experiment: Antiviral activity against Coxsackievirus B4 in human HeLa cells assessed as protection against virus-induced cytopathicity; type: functional, organism-based; settings: Enterovirus B; how it was run: as §1
[12] = Cytotoxicity against human HEL cells assessed as drug level causing microscopically detectable alteration of normal cell morphology after 3 days; type: cell-based
Human alphaherpesvirus 1 [13] = experiment: Antiviral activity against thymidine kinase deficient and acyclovir resistant HSV1 KOS in human HEL cells assessed as protection against virus-induced cytopathicity; type: functional, organism-based; settings: Human alphaherpesvirus 1, KOS
Human alphaherpesvirus 1 [14] = experiment: Antiviral activity against HSV1 KOS in human HEL cells assessed as protection against virus-induced cytopathicity; type: functional, organism-based; settings: Human alphaherpesvirus 1, KOS
Felid alphaherpesvirus 1 = experiment: Antiviral activity against Feline herpesvirus in feline […] cells assessed as inhibition of virus-induced cytopathicity; type: functional, organism-based
[15] = test system: Human immunodeficiency virus 1; experiment: Antiviral activity against HIV1 3B in human CEM cells assessed as protection against virus-induced cytopathicity after 4 days; type: functional, organism-based; settings: Human immunodeficiency virus 1, 3B, CCRF-CEM, 96 h
How it was run: (§4)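 CEM cells (~3 × 10⁵ cells/mL) infected with ~100 CCID₅₀ per mL of HIV-1 (IIIB) or HIV-2 (ROD), then seeded into wells containing compound dilutions. After 4 days at 37 °C, syncytium (giant cell) formation was examined microscopically. EC₅₀ = concentration protecting CEM cells from HIV cytopathicity by 50%.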

[16] = test system: Vesicular stomatitis virus; experiment: Antiviral activity against VSV in human HEL cells assessed as protection against virus-induced cytopathicity; type: functional, organism-based
Influenza A virus [17] = experiment: Antiviral activity against influenza H1N1 virus in MDCK cells assessed as reduction of virus-induced cytopathicity by visual cytopathic effect scoring method; type: functional, organism-based
[18] = test system: Human immunodeficiency virus 1; experiment: Antiviral activity against HIV1 with reverse transcriptase Y181I mutation in human CEM cells assessed as protection against virus-induced cytopathicity; type: functional, organism-based; settings: Human immunodeficiency virus 1, CCRF-CEM; how it was run: as §3
[19] = Cytotoxicity against MDCK cells assessed as drug level causing microscopically detectable alteration of normal cell morphology; type: cell-based, Canis lupus familiaris; settings: dog
[20] = Cytotoxicity against african green monkey Vero cells assessed as drug level causing microscopically detectable alteration of normal cell morphology after 3 days; type: cell-based; settings: chlorocebus sabaeus
How it was run: (§5)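 Serial compound dilutions added to confluent HeLa or Vero monolayers. MCC = minimum concentration causing microscopically detectable alteration of cell morphology after 3 days of incubation.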

[21] = Cytotoxicity against MDCK cells by MTS assay; type: cell-based, Canis lupus familiaris; settings: dog
[22] = test system: Human immunodeficiency virus 2; experiment: Antiviral activity against HIV2 ROD in human CEM cells assessed as protection against virus-induced cytopathicity after 4 days; type: functional, organism-based; settings: Human immunodeficiency virus 2, ROD, CCRF-CEM, 96 h; how it was run: as §4
[23] = biological target: Human immunodeficiency virus type 1 reverse transcriptase (Human immunodeficiency virus 1, UniProt Q72547, K103N); experiment: Inhibition of HIV1 reverse transcriptase p66/p51 K103N mutant; settings: read-out: IC50; how it was run: as §2
[24] = Antiproliferative activity against human Molt4/C8 cells after 3 days; type: cell-based; settings: MOLT-4, 72 h
How it was run: (§6)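 Cells seeded at 5 × 10⁴ to 7.5 × 10⁴ cells/200 µL with or without serial compound dilutions; incubated at 37 °C for 2 days (L1210) or 3 days (Molt4/C8, CEM). Cell numbers counted with a Coulter counter. CC₅₀ = concentration reducing proliferation by 50% versus untreated controls, read from plots of cell number (% of control) against concentration. Means of at least two independent experiments.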

Vaccinia virus = experiment: Antiviral activity against Vaccinia virus Lederle in human HEL cells assessed as protection against virus-induced cytopathicity; type: functional, organism-based; settings: Orthopoxvirus vaccinia
L1210 = experiment: Antiproliferative activity against mouse L1210 cells after 2 days; type: cell-based; settings: L1210, 48 h; how it was run: as §6
[25] = test system: Respiratory syncytial virus; experiment: Antiviral activity against RSV Long in human HeLa cells assessed as protection against virus-induced cytopathicity; type: functional, organism-based; how it was run: as §1
CCRF-CEM = experiment: Antiproliferative activity against human CEM cells after 3 days; type: cell-based; settings: 72 h; how it was run: as §6
[26] = Cytotoxicity against human HeLa cells assessed as drug level causing microscopically detectable alteration of normal cell morphology after 3 days; type: cell-based; how it was run: as §5
Punta Toro virus = experiment: Antiviral activity against Punta Toro virus in african green monkey Vero cells assessed as protection against virus-induced cytopathicity; type: functional, organism-based; how it was run: as §1
[27] = test system: Human immunodeficiency virus 1; experiment: Antiviral activity against HIV1 with reverse transcriptase Y188L mutation in human CEM cells assessed as protection against virus-induced cytopathicity; type: functional, organism-based; settings: Human immunodeficiency virus 1, CCRF-CEM; how it was run: as §3
Human respirovirus 3 = experiment: Antiviral activity against Parainfluenza virus type 3 in african green monkey Vero cells assessed as protection against virus-induced cytopathicity; type: functional, organism-based; settings: Human respirovirus 3, Vero; how it was run: as §1
[28] = Cytotoxicity against feline CRFK cells by MTS assay; type: cell-based, Felis catus; settings: cat
[29] = biological target: Human immunodeficiency virus type 1 reverse transcriptase (Human immunodeficiency virus 1, UniProt Q72547); experiment: Inhibition of HIV1 reverse transcriptase p66/p51; settings: read-out: IC50
Human alphaherpesvirus 2 = experiment: Antiviral activity against HSV2 G in human HEL cells assessed as protection against virus-induced cytopathicity; type: functional, organism-based; settings: Human alphaherpesvirus 2, strain G; how it was run: as §1
Influenza A virus H3N2 [30] = experiment: Antiviral activity against influenza H3N2 virus in MDCK cells assessed as reduction of virus-induced cytopathicity by visual cytopathic effect scoring method; type: functional, organism-based
Coxsackievirus B4 [31] = experiment: Antiviral activity against Coxsackievirus B4 in african green monkey Vero cells assessed as protection against virus-induced cytopathicity; type: functional, organism-based; settings: Enterovirus B; how it was run: as §1
[32] = test system: Vesicular stomatitis virus; experiment: Antiviral activity against VSV in human HeLa cells assessed as protection against virus-induced cytopathicity; type: functional, organism-based
Feline coronavirus = experiment: Antiviral activity against Feline coronavirus in feline […] cells assessed as inhibition of virus-induced cytopathicity; type: functional, organism-based; settings: Alphacoronavirus 1

For `Cc1cc(C)cc(S(=O)(=O)c2c(C(=O)NCC(N)=O)[nH]c3ccc(Cl)cc23)c1`, the EC50 [1] was over 100 µM, the EC50 (Influenza B virus [2]) was over 4 µM and the IC50 [3] was 0.161 µM. The EC50 (Influenza B virus [4]) was over 4 µM, the EC50 (Influenza A virus [5]) was over 4 µM and the IC50 [6] was 0.008 µM. The IC50 [7] was 0.074 µM, the EC50 (Influenza A virus H3N2 [8]) was over 4 µM and the IC50 [9] was 0.029 µM. For the same compound, the IC50 [10] was 1.65 µM, the EC50 (Sindbis virus) was over 100 µM and the EC50 (Coxsackievirus B4 [11]) was at least 20 µM. The MCC at 72 h [12] was over 100 µM, the EC50 (Human alphaherpesvirus 1 [13]) was over 100 µM and the EC50 (Human alphaherpesvirus 1 [14]) was over 100 µM. It also gave an EC50 (Felid alphaherpesvirus 1) of over 100 µM, an EC50 [15] of 0.0019 µM and an EC50 [16] of over 100 µM. The EC50 (Influenza A virus [17]) was over 4 µM, the IC50 [18] was over 1 µM and the MCC [19] was 20 µM. The MCC at 72 h [20] was over 100 µM, the CC50 [21] was 44.1 µM and the EC50 [22] was over 50 µM. The IC50 [23] was 0.28 µM, the IC50 [24] was 15 µM and the EC50 (Vaccinia virus) was over 100 µM. The IC50 (L1210) was 220 µM, the EC50 [25] was over 100 µM and the IC50 (CCRF-CEM) was 92 µM. It also gave an MCC at 72 h [26] of 100 µM, an EC50 (Punta Toro virus) of over 100 µM and an IC50 [27] of 0.69 µM. It also gave an EC50 (Human respirovirus 3) of over 100 µM, a CC50 [28] of over 100 µM and an IC50 [29] of 0.026 µM. It also gave an EC50 (Human alphaherpesvirus 2) of over 100 µM, an EC50 (Influenza A virus H3N2 [30]) of over 4 µM and an EC50 (Coxsackievirus B4 [31]) of over 100 µM. For the same compound, the EC50 [32] was over 100 µM and the EC50 (Feline coronavirus) was over 100 µM.
